According to ChEMBL document CHEMBL4732173, “Easily accessed nitroquinolones exhibiting potent and selective anti-tubercular activity” (Eur J Med Chem, 2021):
Converted amounts (≈) assume the structure as drawn.

Tests used:
[1] = test system: Mycobacterium tuberculosis; experiment: Antitubercular activity against Mycobacterium tuberculosis harboring gfp reporter gene and wild type DrpE1 assessed as inhibition of bacterial growth incubated for 14 days by fluorescence based analysis; type: functional; conditions: 336 h, time 14 day
How it was run: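 Controls were rifampicin at 2× MIC and 5% DMSO. Plates ran 14 days at 37 °C, 5% CO2, with GFP read at ex 485/em 520. Data were normalised and curve-fitted (Levenberg-Marquardt). MIC90 is the lowest concentration inhibiting >90% of growth.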

[2] = test system: Mycobacterium tuberculosis; experiment: Antitubercular activity against Mycobacterium tuberculosis harboring gfp reporter gene and DrpE1 mutation assessed as inhibition of bacterial growth incubated for 14 days by fluorescence based analysis; type: functional; conditions: time 14 day

Row | SMILES | MIC90 [1] [µM] | MIC90 [2] [µM]
1 | O=C(NCCNCCO)c1cn(Cc2cccc(F)c2)c2ccc([N+](=O)[O-])cc2c1=O | 3.7 (≈ 1.59 µg/mL) | 
2 | NNC(=O)c1ccncc1 [ISONIAZID] | 0.2 (≈ 0.0274 µg/mL) | 
3 | N#Cc1cccc(Cn2cc(C(=O)NO)c(=O)c3cc([N+](=O)[O-])ccc32)c1 | > 125 | 
4 | O=C(NCCN1CCOCC1)c1cn(Cc2cccc(Cl)c2)c2ccc([N+](=O)[O-])cc2c1=O | 31.9 (≈ 15 µg/mL) | 
5 | O=C(NCCNCCO)c1cn(Cc2ccc(F)cc2)c2ccc([N+](=O)[O-])cc2c1=O | 0.919 (≈ 0.394 µg/mL) | 
6 | N#Cc1cccc(Cn2cc(C(=O)O)c(=O)c3cc([N+](=O)[O-])ccc32)c1 | > 125 | 
7 | N#Cc1cccc(Cn2cc(C(=O)NCCOCCO)c(=O)c3cc([N+](=O)[O-])ccc32)c1 | 15 (≈ 6.54 µg/mL) | 
8 | O=C(NCCOCCO)c1cn(Cc2cccc(F)c2)c2ccc([N+](=O)[O-])cc2c1=O | > 125 | 
9 | N#Cc1ccc(Cn2cc(C(=O)NCCNCCO)c(=O)c3cc([N+](=O)[O-])ccc32)cc1 | > 125 | 
10 | N#Cc1cccc(Cn2cc(C(=O)NCCNCCO)c(=O)c3cc([N+](=O)[O-])ccc32)c1 | 3.69 (≈ 1.61 µg/mL) | 
11 | COCCNC(=O)c1cn(Cc2cccc(C#N)c2)c2ccc([N+](=O)[O-])cc2c1=O | > 125 | 
12 | CO[C@H]1/C=C/O[C@@]2(C)Oc3c(C)c(O)c4c(O)c(c(/C=N/N5CCN(C)CC5)c(O)c4c3C2=O)NC(=O)/C(C)=C\C=C\[C@H](C)[C@H](O)[C@@H](C)[C@@H](O)[C@@H](C)[C@H](OC(C)=O)[C@@H]1C [RIFAMPIN] | 0.01 (≈ 0.00823 µg/mL) | 
13 | CCOC(=O)c1c[nH]c2c(C(F)(F)F)cc([N+](=O)[O-])cc2c1=O | 1.84 (≈ 0.609 µg/mL) | 
14 | COCCNC(=O)c1cn(Cc2ccc(C#N)cc2)c2ccc([N+](=O)[O-])cc2c1=O | > 125 | 
15 | O=C(NCCN1CCOCC1)c1cn(Cc2cccc(F)c2)c2ccc([N+](=O)[O-])cc2c1=O | > 125 | 
16 | O=C(NO)c1cn(Cc2cccc(Br)c2)c2ccc([N+](=O)[O-])cc2c1=O | > 125 | 
17 | N#Cc1ccc(Cn2cc(C(=O)NCCOCCO)c(=O)c3cc([N+](=O)[O-])ccc32)cc1 | 14 (≈ 6.11 µg/mL) | 
18 | COCCNC(=O)c1cn(Cc2ccc(F)cc2)c2ccc([N+](=O)[O-])cc2c1=O | < 0.244 | 62.5 (≈ 25 µg/mL)
19 | O=C(NCCN1CCOCC1)c1cn(Cc2cccc(Br)c2)c2ccc([N+](=O)[O-])cc2c1=O | > 125 | 
20 | COCCNC(=O)c1cn(Cc2cccc(Cl)c2)c2ccc([N+](=O)[O-])cc2c1=O | 0.675 (≈ 0.281 µg/mL) | 
21 | COCCNC(=O)c1cn(Cc2cccc(F)c2)c2ccc([N+](=O)[O-])cc2c1=O | > 125 | 
22 | O=C(NCCOCCO)c1cn(Cc2cccc(Cl)c2)c2ccc([N+](=O)[O-])cc2c1=O | 16 (≈ 7.15 µg/mL) | 
23 | O=C(NO)c1cn(Cc2cccc(Cl)c2)c2ccc([N+](=O)[O-])cc2c1=O | 125 (≈ 46.7 µg/mL) | 
24 | O=C(NO)c1cn(Cc2cccc(F)c2)c2ccc([N+](=O)[O-])cc2c1=O | > 125 | 
25 | O=C(NCCOCCO)c1cn(Cc2ccc(F)cc2)c2ccc([N+](=O)[O-])cc2c1=O | 8.08 (≈ 3.47 µg/mL) | 
